HIV Env fusion – inhibitors of HIV-1 Env-driven cell-cell fusion, primary screen, HeLa-JRFL effector, CEM21 target cells, luciferase | inhibition, % at 12.3 µM | 360,000 tested, 1.1% active | AID 651610, 2012;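 active = mean replicate inhibition score of at least 50 and every replicate individually at or above 50; inconclusive = only one of the two criteria met; inactive = mean below 50 and not all replicates reaching 50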;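 also: 0% = plate neutral controls and 100% = maraviroc near 300 nM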
PGC1a acetyl inh – inhibitors of PGC1a acetylation signal, primary screen, cell-based, U2OS, AlphaScreen, inhibitor mode; AlphaScreen anti-acetyl-lysine; with virally co-expressed GCN5 acetyltransferase; inhibition, % at 15.6 µM; 350,000 tested, 0.17% active; AID 651687, 2012;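 active = every replicate shows inhibition of at least 40%; inconclusive = mean inhibition at least 40% but some replicate below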;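 also: 0% = neutral control wells and 100% = positive control wells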
EWS-Fli block – EWS/Fli-driven NR0B1 reporter inhibitors, primary screen, A673 cells, NR0B1 luciferase, luminescence, MLPCN library. viability-normalised. inhibition, % at 12.6 µM. 350,000 tested, 0.67% active;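 active = mean inhibition of at least 50% after viability correction, with every replicate also passing that limit; inconclusive = mean reaches 50% but only one of two replicates passes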;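 also: firefly luciferase signal divided by Alamar Blue viability fluorescence both relative to DMSO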
PAX8 inh HTS – inhibitors of PAX8-driven TPO luciferase reporter, primary screen, RMG-I cells, single concentration. SteadyGlo, 24 h. inhibition, % at 12.6 µM. 360,000 tested, 1.2% active. AID 652154, 2013;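 active = mean replicate inhibition at least 60% with every replicate also reaching 60%; inconclusive = only one of the two criteria is met; inactive = mean below 60% and not all replicates reaching 60%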;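 also: luciferase light reporting Pax8 driven TPO promoter activity; plate controls were median of neutral control wells for no effect and mitoxantrone controls for full effect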
F508del corr – F508del CFTR correction, initial screen, CFBE line, single point | 350,000 tested, 0.36% active | CFBE cells, YFP halide quenching; stimulated with forskolin plus potentiator P3; % fluorescence drop versus neutral controls | AID 720511, 2013 | activity (quench increase), % at 7.58 µM;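 active = mean added fluorescence quench of at least 8% versus neutral control, with both replicates also reaching 8%; inconclusive = only one of the mean or replicate conditions met; inactive = mean below 8% and not both replicates reaching 8%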;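 also: cells transiently co-express mutant CFTR-F508del with the halide-sensitive YFP; corrector assay measuring rescue of mutant channel to the surface after 24 h compound exposure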
FN deposit inh – inhibitors of fibronectin matrix deposition, primary screen, AH1F cells, Alexa488-fibronectin fluorescence, plate reader. inhibition, % at 12.6 µM. AH1F fibroblasts, overnight. AID 743247, 2014. 350,000 tested, 0.086% active;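 active = mean inhibition across replicates of 30% or more, regardless of how many single replicates reach that level; inconclusive = mean under 30% yet at least half of replicates reach 30%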;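 also: positive control wells lacked labelled fibronectin entirely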
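material = AH1F fibroblast monolayer depositing Alexa488-labelled fibronectin into matrix | amount = 10000 AH1F cells/well | buffer or medium = DMEM plus 2% serum, read in PBS | incubation = 1 h cell adhesion before compound, then overnight fibronectin incubation | detection = fluorescence at 485 nm excitation, 525 nm emission | evaluation = percent inhibition as loss of matrix-bound fibronectin fluorescence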
DNA binder FP – DNA binders by acridine orange displacement, dose response, counter-screen for EWS/Fli inhibitor project, biochemical, fluorescence polarization, cherry-pick; shares compounds with EWS-Fli block; salmon sperm DNA acridine orange fluorescence polarization; AC35, µM (titrated, usually from 68 µM), for the others: at the top dose activity change, negative = DNA binding; 640 tested, 2% active; AID 720586, 2013;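 active = fitted curve reaches a 35% signal fall AC35 below twice the sample's top valid tested dose, actives reach about 48 µM in these data; inactive = the rest, including activity in the rising direction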;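 also: lower polarization ratio signals compound binding to DNA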
The depositor's hits bear a star; u = inconclusive; x = not tested or not shown; ! = not active in a repeat; [ ] = another dose, or the depositor's remark. Only some compounds are listed: those with a hit (about 2.3% of all), similar ones and a draw of the others.

SMILES | HIV Env fusion | PGC1a acetyl inh | EWS-Fli block | PAX8 inh HTS | F508del corr | FN deposit inh | DNA binder FP
CC(=O)Oc1ccc(-c2ccc(C(=O)Nc3cccc(S(=O)(=O)N4CCOCC4)c3)cc2)cc1 | 10 | -32 | 59* | 41 | -5 | 4 | -7%
CC(=O)N1CCN(c2ccc(NC(=O)c3ccc(Br)o3)cc2Cl)CC1 | -18 | 19 | -61 | -14 | -1 | 0 | x
CCCN(C)C[C@@H]1Oc2cc(C#CC3CCCC3)ccc2S(=O)(=O)N([C@@H](C)CO)C[C@@H]1C | 9[16.7 µM] | -13 | -18 | 11 | 1 | 0 | x
CCC(=O)N1CCC2(CC1)CN(C(=O)c1cnccn1)[C@@H](CO)c1c2c2ccc(OC)cc2n1C | x | 4 | 3 | -13 | 0 | x | x
C[C@H](CO)N1C[C@H](C)[C@H](CN(C)C)Oc2cc(C3=CCCC3)ccc2S1(=O)=O | 25[16.7 µM] | x | 2 | x | -2 | -6 | x
Cn1ccc2cc(-c3ccc4ncnc(NCc5cccs5)c4c3)ccc21 | 42 | -4 | 51* | 83* | 0 | 23 | -13%
Cc1cc(-c2nc3cc(F)ccc3s2)ccc1N | -232 | x | 74* | -5 | -1 | -2 | -1%
OC[C@@H]1[C@H](c2ccc(/C=C/c3ccccc3)cc2)[C@@H]2CN(Cc3ccncc3)CCCCN12 | x | -2 | -48 | -161 | 6 | x | x
CCN1CCN(/C=N/c2nc3c(s2)CCCC3)CC1 | x | -5 | 57* | x | -3 | x | -10%
Cc1noc(C)c1NC(=O)N(C)C[C@H]1Oc2ccc(NC(=O)CCN3CCOCC3)cc2C(=O)N([C@@H](C)CO)C[C@H]1C | -5[16.7 µM] | 5 | 3 | x | -3 | x | x
O=C(c1ccccc1)c1ccc(OCC(O)CN2CCOCC2)cc1 (stereo not drawn) | x | -2 | x | x | x | x | x
O=C1C(=O)N(CCS(=O)(=O)c2ccccc2)c2ccc(Cl)cc21 | 0 | x | 57* | 20 | -1 | 6 | -9%
CC(C)C#Cc1ccc2c(c1)O[C@@H](CN(C)CC1CC1)[C@@H](C)CN([C@@H](C)CO)S2(=O)=O | -15[16.7 µM] | -11 | 0 | x | 1 | x | x
O=C(N/N=C/c1cnc(N2CCCCC2)s1)c1ccc(C(F)(F)F)cc1 | 29 | -3 | 54* | 74* | -1 | 0 | 0%
COc1ccc(/C=C2\SC(=O)N(CCCC(=O)Nc3ccc(C(=O)O)cc3)C2=O)cc1 | 89* | 21 | 82* | 57 | 1 | -3 | 6%
CC(C)NC(=O)N(C)C[C@H]1Oc2c(cccc2N(C)C)C(=O)N(C)C[C@@H]1C | x | x | x | x | x | -4 | x
O=C1c2ccc3c4c(ccc(c24)C(=O)N1c1cccc(O)c1)C(=O)N(c1cccc(O)c1)C3=O | -13 | 18 | 60* | 30 | -5 | 2 | -8%
C[C@H](CO)N1C[C@H](C)[C@H](CN(C)Cc2ccc(C(F)(F)F)cc2)Oc2c(NS(=O)(=O)c3ccc(Cl)cc3)cccc2C1=O | -51[16.7 µM] | -3 | 60* | x | 1 | 6 | 10%
Cc1ccc(S(=O)(=O)Nc2ccc3c(c2)C(=O)N([C@@H](C)CO)C[C@@H](C)[C@H](CN(C)Cc2ccc(C(F)(F)F)cc2)OCCCC[C@H](C)O3)cc1 | -6[16.7 µM] | 27 | 69* | 106* | 2 | 7 | -21%
COc1ccc2c(c1)CC[C@@H]1[C@@H]2CC[C@]2(C)[C@@H](C(=O)O)C[C@@H]12 | -4 | -5 | 0 | -16 | 1 | 6 | x
CCOC(=O)C1(N(CC)CC)Sc2cc(C)ccc2NC1=O (stereo not drawn) | 9 | -84 | x | 34 | x | 10 | x
O=C(C[C@@H]1C=C[C@H](NC(=O)Nc2cc(F)ccc2F)[C@@H](CO)O1)NCc1ccccn1 | -1[16.7 µM] | -3 | -5 | -4 | -2 | x | x
CCNC(=O)[C@@H]1[C@@H](CO)[C@@H]2Cn3c(ccc(C4=CCCCC4)c3=O)[C@H]1N2CC | x | x | x | x | -1 | x | -15%
COc1ccc(N=C2C(=O)Nc3ccc(C)c(Br)c32)cc1 | -152 | 0 | 70* | 0 | 1 | 4 | -8%
O=C(c1ccc(F)cc1)N1CC(=O)N2[C@H](CO)[C@H](c3ccc(C#CCC4CCCC4)cc3)[C@H]2C1 | x | -11 | -2 | 5 | 3 | -3 | x
SMILES | HIV Env fusion | PGC1a acetyl inh | EWS-Fli block | PAX8 inh HTS | F508del corr | FN deposit inh | DNA binder FP
C[C@@H]1CN([C@@H](C)CO)C(=O)c2cc(NC(=O)c3ccccc3)ccc2O[C@@H](C)CCCCO[C@H]1CN(C)C(=O)Nc1cccc2ccccc12 | 60*[16.7 µM] | -7 | 71* | 1 | 2 | 6 | 5%
CCc1ccc(S(=O)(=O)c2ccc(-n3nc(C)cc3N)cc2)cc1 | 5 | x | 53* | 12 | 3 | x | -3%
COc1ccc(C(=O)OCC(=O)Nc2ccc(Cl)c(C(F)(F)F)c2)c(OC)c1OC | 8 | x | 73* | -7 | x | x | 6%
CCOC(=O)c1c(CN2CCCCC2)n(C)c2cc(Br)c(O)c(CN(C)C)c12 | x | -13 | x | x | x | x | x
CN(Cc1cnc2nc(N)nc(N)c2n1)c1ccc(C(=O)N[C@@H](CCC(=O)O)C(=O)O)cc1 | 62*! | 43*! | 64* | 48 | -1 | -5 | -3%
O=C(CNC(c1ccccc1)c1ccccc1)Nc1ccccc1-c1ccccc1 | -5 | x | 54* | 8 | x | 0 | -11%
Cn1cnc(S(=O)(=O)N2CCCCN3[C@H](CO)[C@H](c4ccc(C#CC5CC5)cc4)[C@H]3C2)c1 | x | 9 | 18 | 4 | 2 | x | x
O=C(C[C@@H]1C[C@@H]2c3cc(NS(=O)(=O)c4ccc(F)cc4)ccc3O[C@@H]2[C@@H](CO)O1)NCCc1ccccc1 | 51[16.7 µM] | -3 | 4 | 36 | 0 | x | x
Nc1nc(N)c2cc(Sc3ccc4ccccc4c3)ccc2n1 | 24 | 9 | 69* | 68* | -2 | 30 | -4%
COC(=O)c1cc(OC)c(OC)cc1NC(=S)Nc1cccc(Cl)c1 | x | -7 | x | x | x | x | x
CO[C@H]1CN(C)C(=O)c2cc(NC(=O)C3CC3)ccc2OC[C@H](C)N(CC2CCOCC2)C[C@H]1C | x | -6 | -8 | -5 | 0 | -3 | x
O=C(Cc1nn[nH]n1)c1ccccc1O | 12 | x | 68* | 15 | x | x | -2%
COc1ccc2c3c(n(C)c2c1)[C@H](CO)N(C(=O)NC(C)C)CC31CCN(CC2CCCC2)CC1 | x | x | 2 | -9 | 1 | x | x
C[C@@H]1CN([C@H](C)CO)C(=O)c2cc(C#CCN(C)C)cnc2O[C@@H]1CN(C)C(=O)Nc1cccc(F)c1 | 6[16.7 µM] | 5 | -7 | x | -4 | x | x
